Source: PubChem BioAssay (several laboratories)
Most compounds without a hit are left out; they make up all but 2.7% or so of the library.
LYP act: LYP (human) phosphatase activation; Q9Y2R2; recombinant LYP, DiFMUP fluorescence; 0 = plate median, 100 = signal doubled; activation, % at 2 µM; 96,000 tested, 0.11% active; AID 697;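 active = activation at 2 µM above a set limit, the mean plus 5 SD, cut at about 37% in these data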
Target sequence (Q9Y2R2 whole entry, looked up): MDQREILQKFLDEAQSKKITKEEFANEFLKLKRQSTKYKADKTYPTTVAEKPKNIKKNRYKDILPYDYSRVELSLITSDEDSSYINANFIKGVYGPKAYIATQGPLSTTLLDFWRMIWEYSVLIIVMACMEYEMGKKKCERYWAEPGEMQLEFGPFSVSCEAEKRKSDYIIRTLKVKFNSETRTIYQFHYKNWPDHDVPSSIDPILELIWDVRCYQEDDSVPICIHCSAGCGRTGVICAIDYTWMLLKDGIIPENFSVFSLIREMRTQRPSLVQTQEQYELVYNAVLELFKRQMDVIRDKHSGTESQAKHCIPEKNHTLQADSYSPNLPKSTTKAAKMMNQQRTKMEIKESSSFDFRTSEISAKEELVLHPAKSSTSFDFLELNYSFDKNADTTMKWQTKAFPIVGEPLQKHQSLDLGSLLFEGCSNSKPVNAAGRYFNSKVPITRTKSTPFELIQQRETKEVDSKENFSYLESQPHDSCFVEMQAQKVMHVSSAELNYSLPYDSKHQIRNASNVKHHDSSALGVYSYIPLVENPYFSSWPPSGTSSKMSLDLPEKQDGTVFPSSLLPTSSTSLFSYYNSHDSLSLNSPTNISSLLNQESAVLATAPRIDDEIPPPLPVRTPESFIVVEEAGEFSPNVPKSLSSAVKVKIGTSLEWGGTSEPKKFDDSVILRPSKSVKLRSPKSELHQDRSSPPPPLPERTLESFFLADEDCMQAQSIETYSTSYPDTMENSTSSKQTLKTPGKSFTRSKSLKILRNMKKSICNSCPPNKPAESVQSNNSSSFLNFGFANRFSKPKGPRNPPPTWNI
PLK1 kinase inh: PLK1 (human) kinase inhibition | inhibition, % at 10 µM | P53350 | 97,000 tested, 0.53% active | recombinant PLK1 kinase, TR-FRET peptide phosphorylation;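 active = inhibition of 50% or more in the single-concentration screen; inactive = inhibition below 50%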;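 note: 0% = DMSO max control and 100% = H-89 dihydrochloride min control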
HIV Rev-RRE inh: inhibitors of HIV-1 Rev-RRE RNA interaction | Rev peptide-RRE RNA binding, FRET | 97,000 tested, 0.79% active | AID 704 | inhibition, % at 8 µM | P05866;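 active = inhibition above the screen-wide mean plus 3 SD, cut at about 35% in these data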;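 note: 0% = median DMSO wells and 100% = median Neomycin B control wells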
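Test system: Cy5-tagged RRE RNA duplex with fluorescein-tagged Rev peptide | Read-out: % inhibition of FRET ratio versus controls | Probe or stimulus: Labelled Rev peptide | Incubation: 5 min RNA-compound premix plus 15 min binding step, 25 °C | Technique: FRET fluorescence readout | Benchmarks: DMSO low control, neomycin B high control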
PLAP activator: activates human placental alkaline phosphatase; purified PLAP enzyme, luminescent substrate read-out; stronger effect = higher value; P05187; 96,000 tested, 1.2% active; activation fold at 20 µM; in the data active = activation fold above about 2
PTPN22 inh 2: LYP (human) phosphatase inhibition; inhibition, % at 2 µM; AID 640; recombinant LYP catalytic domain, DiFMUP fluorescence; 96,000 tested, 0.21% active;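 active = inhibition at 2 µM at or above a set limit, the screen mean plus 3 SD, cut at about 24% in these data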;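 note: 0% = DMSO with enzyme and 100% = enzyme fully blocked by orthovanadate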
Plk1 PBD FP: Plk1 (human) PBD binding inhibition; P53350; Plk1 PBD phosphopeptide binding, fluorescence polarization; AID 693; inhibition, %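 (tested at about 20 µM)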; 97,000 tested, 0.13% active; in the data active = inhibition above about 34%, passing the limit was not always enough
* hit, by the source's call; [ ] = remark or other dose.

What do the screens show for `COc1ccc2c(c1OC)C(=O)OC2CC(=O)c1ccc(O)cc1` (stereo not given)?
PLAP activator: 0.7

What do the screens show for `CCOC(=O)C1=C(CSc2nc(-c3ccccc3)ccc2C#N)OC(N)=C(C#N)C1c1ccc(OC)cc1` (stereo not given)?
LYP act: -8; PLK1 kinase inh: -5; HIV Rev-RRE inh: 44*; PLAP activator: 1.1; PTPN22 inh 2: 5; Plk1 PBD FP: -17

What do the screens show for `CCc1ccc2c(c1)CCCN2C(=O)c1ccccc1C(=O)O`?
LYP act: -6; PLK1 kinase inh: -4; HIV Rev-RRE inh: 14; PLAP activator: 0.9; PTPN22 inh 2: 6; Plk1 PBD FP: 18

Results for Cc1cc(-c2c(C)[nH]n(-c3ccc(Cl)cc3)c2=O)n[nH]1 ?
LYP act: -82; PLK1 kinase inh: -13; HIV Rev-RRE inh: -1; PLAP activator: 2*; PTPN22 inh 2: 82*; Plk1 PBD FP: -19

Results for Cc1scc(C(=O)NNC(=S)NCC2CCCO2)c1C (stereo not given) ?
LYP act: -7; PLK1 kinase inh: -6; HIV Rev-RRE inh: 0; PLAP activator: 2.2*; PTPN22 inh 2: 10; Plk1 PBD FP: 33

How did O=c1/c(=C/c2ccco2)sc2nc(-c3ccccc3Br)nn12 do in these assays?
PLAP activator: 2.2*

How did COc1ccc(C2=CSC3=C(C(=O)c4cccc(S(=O)(=O)N(C)C)c4)CCN23)cc1 do in these assays?
LYP act: -4; PLK1 kinase inh: 3; HIV Rev-RRE inh: 10; PLAP activator: 2.9*; PTPN22 inh 2: 5; Plk1 PBD FP: -32

How did CN(C)c1ccc(/C=C/c2ccncc2)cc1 do in these assays?
LYP act: -6; PLK1 kinase inh: -20; HIV Rev-RRE inh: 72*; PLAP activator: 0.8; PTPN22 inh 2: 10; Plk1 PBD FP: -19

What do the screens show for `c1ccc(-c2cc(-c3nnc4n3N=C(c3ccc5ccccc5c3)CS4)[nH]n2)cc1`?
LYP act: -26; PLK1 kinase inh: -10; HIV Rev-RRE inh: 5; PLAP activator: 1.7; PTPN22 inh 2: 30*; Plk1 PBD FP: 2

How did Cn1c(=O)oc2cc(S(=O)(=O)NC3CCN(Cc4ccccc4)CC3)ccc21 do in these assays?
LYP act: 5; PLK1 kinase inh: -10; HIV Rev-RRE inh: 5; PTPN22 inh 2: -7; Plk1 PBD FP: -17

Results for COc1ccccc1NC(=O)CCN1CCN(Cc2ccccc2)CC1 ?
LYP act: -2; PLK1 kinase inh: -21; HIV Rev-RRE inh: 7; PLAP activator: 2*; PTPN22 inh 2: 4; Plk1 PBD FP: -1

What do the screens show for `COc1ccc(C2c3c(-c4ccccc4O)n[nH]c3C(=O)N2CCc2ccc(OC)c(OC)c2)cc1` (stereo not given)?
LYP act: -7; PLK1 kinase inh: -15; HIV Rev-RRE inh: 7; PLAP activator: 2.8*; PTPN22 inh 2: 4; Plk1 PBD FP: -21

How did Cc1ccnc(-n2c(CCN3C(=O)c4ccccc4C3=O)nc3ccccc3c2=O)c1 do in these assays?
LYP act: 2; PLK1 kinase inh: -7; HIV Rev-RRE inh: 3; PLAP activator: 1; PTPN22 inh 2: -3; Plk1 PBD FP: -16

Results for COc1cc(C(=O)Nc2nc(OC)c(-c3ccccc3)c(OC)n2)cc(OC)c1OC ?
PLAP activator: 1.2

How did CCOC(=O)N1CCN(C(=O)CCCn2c(=S)[nH]c3ccc(Br)cc3c2=O)CC1 do in these assays?
LYP act: 0; PLK1 kinase inh: -9; HIV Rev-RRE inh: 2; PLAP activator: 2*; PTPN22 inh 2: 1; Plk1 PBD FP: -8

How did Cc1cnc(N)c2c(=O)oc3ccccc3c12 do in these assays?
PLK1 kinase inh: 52*; HIV Rev-RRE inh: 5; PLAP activator: 0.9; Plk1 PBD FP: -18

How did CC1(C)CC(=O)c2sc(NC(=O)c3ccco3)nc2C1 do in these assays?
LYP act: -3; PLK1 kinase inh: -11; HIV Rev-RRE inh: 2; PLAP activator: 0.9; PTPN22 inh 2: 0; Plk1 PBD FP: -7

Results for O=C(CSc1ncccc1-c1nc2ccccc2[nH]1)NCc1ccco1 ?
LYP act: -5; PLK1 kinase inh: 29; HIV Rev-RRE inh: 15; PLAP activator: 2*; PTPN22 inh 2: 3; Plk1 PBD FP: -35

Results for O=C(COc1ccc(S(=O)(=O)N2CCOCC2)cc1)Nc1ccc2c(c1)OCCO2 ?
LYP act: 0; PLK1 kinase inh: -2; HIV Rev-RRE inh: 4; PLAP activator: 1; PTPN22 inh 2: -1; Plk1 PBD FP: 27

How did CC1=Nc2ccccc2/C1=C\c1nc(-c2ccc(C(F)(F)F)cc2)oc1O do in these assays?
LYP act: -2; PLK1 kinase inh: -27; HIV Rev-RRE inh: 126*[fluorescence artefact?]; PLAP activator: 0.9; PTPN22 inh 2: 4; Plk1 PBD FP: -45

Results for Cc1cc(C)cc(OCC(=O)NNC(=O)c2cc(C)[nH]n2)c1 ?
LYP act: 8; PLK1 kinase inh: -13; HIV Rev-RRE inh: 4; PLAP activator: 2.7*; PTPN22 inh 2: -5; Plk1 PBD FP: -25

How did COc1ccc(CNC(=O)c2cc3c(=O)n4ccccc4nc3n(Cc3ccco3)c2=N)cc1 do in these assays?
LYP act: -10; PLK1 kinase inh: -12; HIV Rev-RRE inh: 18; PTPN22 inh 2: 7; Plk1 PBD FP: 2

How did Cc1ccc(OCc2nc(C#N)c(NCCCn3ccnc3)o2)cc1 do in these assays?
LYP act: -11; PLK1 kinase inh: -5; HIV Rev-RRE inh: 5; PLAP activator: 1.2; PTPN22 inh 2: 11; Plk1 PBD FP: 0

Results for Cn1cccc1/C=N/NC(=O)Cn1cnc2ccccc21 ?
LYP act: 1; PLK1 kinase inh: -7; HIV Rev-RRE inh: 1; PLAP activator: 1.1; PTPN22 inh 2: 2; Plk1 PBD FP: -1

Results for Cc1ccc(N=Cc2sc(O)c3ccccc23)cc1 ?
LYP act: 2; PLK1 kinase inh: -8; HIV Rev-RRE inh: 132*[fluorescence artefact?]; PLAP activator: 1.1; PTPN22 inh 2: 0; Plk1 PBD FP: -70

How did O=C(c1cccc(Br)c1)N1CCN(C(=O)c2cccc(Br)c2)CC1 do in these assays?
LYP act: 10; PLK1 kinase inh: -9; HIV Rev-RRE inh: -1; PTPN22 inh 2: -9; Plk1 PBD FP: -21

Results for CCSc1ncc(/C=N/Nc2ccc([N+](=O)[O-])cc2)n1C ?
LYP act: -2; PLK1 kinase inh: -14; HIV Rev-RRE inh: 66*[fluorescence artefact?]; PLAP activator: 1; PTPN22 inh 2: 4; Plk1 PBD FP: 4

What do the screens show for `O=C(NCCc1ccccc1)c1ncn[nH]1`?
LYP act: 4; PLK1 kinase inh: -7; HIV Rev-RRE inh: 9; PLAP activator: 1.1; PTPN22 inh 2: -4; Plk1 PBD FP: -12

Results for c1ccc(Cc2nnc(Sc3ccccc3)c3ccccc23)cc1 ?
LYP act: 0; PLK1 kinase inh: -8; HIV Rev-RRE inh: 15; PLAP activator: 1.1; PTPN22 inh 2: 3; Plk1 PBD FP: 8

What do the screens show for `CCc1ccc(/C(C)=N/Nc2cc(Cl)nc(C)n2)cc1`?
LYP act: 4; PLK1 kinase inh: -7; HIV Rev-RRE inh: 1; PLAP activator: 1.4; PTPN22 inh 2: -1; Plk1 PBD FP: 4
